Numbering of substitutions follows the chain as printed. “And” between values parts separate entries of the source, which are not always exact repeats. Identical values can stand only once.
Columns and labels:
PPM1A [1] = target: T1, PPM1A (Homo sapiens, UniProt P35813); assay: PPM1A-catalyzed hydrolysis of pp-ERK and pp-P38 phospho-peptides; assay type: biochemical; details: pp-ERK and pp-P38 phospho-peptide substrates
T1 sequence (P35813 1-382): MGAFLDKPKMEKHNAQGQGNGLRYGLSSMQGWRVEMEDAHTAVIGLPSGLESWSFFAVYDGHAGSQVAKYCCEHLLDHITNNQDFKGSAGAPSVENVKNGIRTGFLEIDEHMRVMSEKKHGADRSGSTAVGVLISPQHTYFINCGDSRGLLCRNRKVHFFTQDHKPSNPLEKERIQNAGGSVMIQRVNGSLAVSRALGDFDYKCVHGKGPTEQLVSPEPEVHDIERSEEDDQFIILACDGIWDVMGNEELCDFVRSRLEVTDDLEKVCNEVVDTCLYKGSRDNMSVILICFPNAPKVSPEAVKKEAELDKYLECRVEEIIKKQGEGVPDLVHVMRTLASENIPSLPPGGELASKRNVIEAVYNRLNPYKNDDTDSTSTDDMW

PPM1G [2] = target: T2, PPM1G (Homo sapiens, UniProt O15355); assay: PPM1G-catalyzed hydrolysis of pp-ERK and pp-P38 phospho-peptides; assay type: biochemical; details: pp-ERK and pp-P38 phospho-peptide substrates
T2 sequence (O15355 1-546): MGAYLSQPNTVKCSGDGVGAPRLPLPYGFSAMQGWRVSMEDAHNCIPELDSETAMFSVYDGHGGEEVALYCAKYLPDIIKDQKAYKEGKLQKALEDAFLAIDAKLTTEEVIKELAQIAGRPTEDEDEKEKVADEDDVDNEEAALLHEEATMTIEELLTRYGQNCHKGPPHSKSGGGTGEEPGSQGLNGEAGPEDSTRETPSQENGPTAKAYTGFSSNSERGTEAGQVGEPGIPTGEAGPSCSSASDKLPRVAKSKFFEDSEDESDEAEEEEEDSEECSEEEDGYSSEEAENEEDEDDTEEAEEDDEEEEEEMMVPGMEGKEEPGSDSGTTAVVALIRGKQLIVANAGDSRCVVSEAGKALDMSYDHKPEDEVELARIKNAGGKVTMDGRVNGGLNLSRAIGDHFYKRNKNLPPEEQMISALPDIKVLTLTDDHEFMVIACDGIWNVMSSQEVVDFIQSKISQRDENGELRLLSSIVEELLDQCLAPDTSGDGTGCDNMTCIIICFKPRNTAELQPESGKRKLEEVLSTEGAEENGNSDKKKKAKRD

PPM1G [3] = target: T2, PPM1G; assay: Dephosphorylation of pp-ERK2 protein by PPM1G in vitro; assay type: biochemical; details: 1.5 μM Cd^2+, 1 mM Mn^2+, pH 8.0, 37°C
Summary of the method: (§1)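 Recombinant doubly phosphorylated ERK2 as substrate in 0.05 M Tris/0.05 M Bis-Tris/0.1 M acetate, pH 8.0, 37°C, 1 mM Mn2+, with or without 1.5 µM Cd2+; reactions started by adding phosphatase, stopped by boiling in SDS buffer (100°C, 10 min); phospho-ERK (pT/pY) by Western blot; triplicate, mean ± standard error.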

[4] = system: PPM1A-regulated ERK phosphorylation in HEK293 cells; assay: EGF-stimulated ERK phosphorylation in PPM1A-overexpressing HEK293 cells; assay type: cell-based, human; details: HEK293, PPM1A overexpression, 1.5 μM Cd^2+, EGF 5 ng/ml 5 min
Summary of the method: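 HEK293 in DMEM (25 mM glucose, 10% FBS, penicillin/streptomycin), 37°C, 5% CO2, transiently transfected with Flag-tagged phosphatase or control vector. 36 h post-transfection, serum-starved 12 h, 1.5 µM CdCl2 or none for 6 h, then EGF 5 ng/ml, 5 min, 37°C. Lysates immunoblotted for phospho-ERK or phospho-AKT Ser473; actin loading control; ≥3 experiments.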

PP2A = PP2A (Homo sapiens, UniProt P67775); assay: Cadmium inhibition assay of PP2A; assay type: biochemical; details: pNPP, pH 8.0, 25°C
Summary of the method: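 Commercial PP2A assayed on pNPP in 0.05 M Tris/0.05 M Bis-Tris/0.1 M acetate at pH 8.0 and 25°C; EDTA (0.5 M, pH 10.0) stop; p-nitrophenol at 405 nm.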

PC12 cells = assay: Apoptosis assay in PC12 cells; assay type: cell-based; details: 1.5 or 2.5 μM Cd^2+, 24 h
PPM1A [5] = target: T1, PPM1A; assay: Dephosphorylation of pp-ERK2 protein by PPM1A in vitro; assay type: biochemical; details: 1.5 μM Cd^2+, 1 mM Mn^2+, pH 8.0, 37°C, wild-type PPM1A
Summary of the method: as §1

PHLPP2 catalytic domain = target: T3, PHLPP2 catalytic domain (Homo sapiens, UniProt Q6ZVD8); assay: Cadmium inhibition assay of PHLPP2 catalytic domain; assay type: biochemical; details: pNPP, pH 8.0, 25°C
T3 sequence (Q6ZVD8 784-1033): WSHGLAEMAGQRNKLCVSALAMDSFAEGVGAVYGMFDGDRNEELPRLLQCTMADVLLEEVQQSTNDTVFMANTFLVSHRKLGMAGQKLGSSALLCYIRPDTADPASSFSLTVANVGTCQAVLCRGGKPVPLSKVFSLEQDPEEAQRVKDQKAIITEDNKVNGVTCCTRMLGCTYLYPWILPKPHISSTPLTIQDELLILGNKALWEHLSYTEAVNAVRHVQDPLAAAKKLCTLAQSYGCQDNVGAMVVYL
Summary of the method: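 His-tagged human PHLPP2 catalytic domain (residues 784-1033) expressed from pET-30a; pNPP hydrolysis in 0.05 M Tris, 0.05 M Bis-Tris, 0.1 M acetate, pH 8.0, 25°C, stopped with 0.5 M EDTA pH 10.0; p-nitrophenol at 405 nm.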

[6] = system: PPM1A D239K-regulated P38 and JNK-1 phosphorylation in HEK293 cells; assay type: cell-based, human; details: HEK293, PPM1A D239K overexpression, 1.5 μM Cd^2+
Summary of the method: (§2)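 Transfected HEK293 (Flag-tagged wild-type PPM1A, D239K mutant, or control vector) starved 12 h at 36 h post-transfection, then exposed to 1.5 µM CdCl2 or none for 6 h before sorbitol (0.4 M, 20 min, 37°C). Phospho-P38 and phospho-JNK by immunoblotting of cleared lysates (equal protein, BCA); data from ≥3 experiments.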

[7] = system: PPM1A-regulated P38 and JNK-1 phosphorylation in HEK293 cells; assay type: cell-based, human; details: HEK293, PPM1A overexpression, 1.5 μM CdCl2 6 h, sorbitol 0.4 M 20 min
Summary of the method: as §2

PPM1A D282A = target: T4, PPM1A D282A (Homo sapiens, UniProt P35813, D282A); assay: Dephosphorylation of pp-ERK2 protein by PPM1A D282A in vitro; assay type: biochemical; details: 1.5 μM Cd^2+
T4 sequence (P35813 1-382 D282A): T1 sequence (P35813 1-382) with D282A
Summary of the method: as §1

PPM1G [8] = target: T2, PPM1G; assay: PPM1G-catalyzed pNPP hydrolysis, metal ion activation and inhibition; assay type: biochemical; details: PPM1G wild type, Mn^2+ as variable substrate, pH 8.0, 25°C
Summary of the method: (§3)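 Recombinant N-terminal His-tagged human wild-type enzyme in pNPP buffer (0.05 M Tris/0.05 M Bis-Tris/0.1 M acetate), pH 8.0, 25°C. Metal activation: Mn2+ varied 1 to 100 mM with saturating pNPP (10-40 mM), EDTA stop, 405 nm, Michaelis-Menten fit. Inhibition: pNPP fixed at 20 mM, Mn2+ varied, Cd2+ at 0, 0.25, 0.5 and 1.0 µM; double-reciprocal analysis.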

[9] = system: PC12 cells overexpressing PPM1A D239K; assay: Apoptosis assay in PC12 cells overexpressing PPM1A D239K; assay type: cell-based; details: overexpression of Cd^2+ insensitive mutant D239K; 1.5 and 2.5 μM, 24 h
PPM1A [10] = target: T1, PPM1A; assay: PPM1A-catalyzed pNPP hydrolysis, metal ion activation and inhibition; assay type: biochemical; details: PPM1A wild type, Mn^2+ as variable substrate, pH 8.0, 25°C
Summary of the method: as §3

HEK293 cells = assay: Cell cycle assay in PPM1A-overexpressing HEK293 cells; assay type: cell-based, human; details: HEK293, PPM1A overexpression, 1.5 μM Cd^2+, 24 h
Summary of the method: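 HEK293 transfected with Flag-PPM1A, serum-starved 12 h (36 h post-transfection), given 1.5 µM CdCl2 for 24 h with cycling restarted by 10% FBS medium. Cells fixed in 75% ethanol at 4°C overnight, resuspended in PBS with 0.1% NaN3, stained with propidium iodide (50 µg/ml); DNA content by flow cytometry, G2/M percentage; ≥3 repeats.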

PPM1A D239K = target: T5, PPM1A D239K (Homo sapiens, UniProt P35813, D239K); assay: Dephosphorylation of pp-ERK2 protein by PPM1A D239K in vitro; assay type: biochemical; details: 1.5 μM Cd^2+
T5 sequence (P35813 1-382 D239K): T1 sequence (P35813 1-382) with D239K
Summary of the method: as §1

[11] = target: T6, striatum-enriched phosphatase (STEP) (Homo sapiens, UniProt P54829); assay: Dephosphorylation of pp-ERK2 protein by STEP in vitro; assay type: biochemical; details: 1.5 μM Cd^2+, pH 8.0, 37°C
T6 sequence (P54829 1-565): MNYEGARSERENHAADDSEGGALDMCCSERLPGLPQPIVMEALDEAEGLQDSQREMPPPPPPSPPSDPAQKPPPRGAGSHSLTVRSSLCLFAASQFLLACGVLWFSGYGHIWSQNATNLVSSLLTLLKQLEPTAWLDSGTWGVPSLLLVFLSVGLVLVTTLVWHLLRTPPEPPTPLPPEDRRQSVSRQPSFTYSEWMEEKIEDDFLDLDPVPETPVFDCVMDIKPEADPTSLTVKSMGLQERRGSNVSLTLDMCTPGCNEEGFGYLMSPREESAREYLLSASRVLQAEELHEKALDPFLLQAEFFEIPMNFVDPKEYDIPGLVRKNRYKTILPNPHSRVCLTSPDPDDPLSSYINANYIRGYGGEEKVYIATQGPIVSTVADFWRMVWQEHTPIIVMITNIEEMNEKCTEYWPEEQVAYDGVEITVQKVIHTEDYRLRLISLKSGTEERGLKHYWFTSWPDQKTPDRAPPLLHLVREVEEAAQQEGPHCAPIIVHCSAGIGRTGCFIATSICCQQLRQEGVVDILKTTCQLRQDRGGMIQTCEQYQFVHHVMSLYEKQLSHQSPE

PP2A, sequence (P67775 whole entry): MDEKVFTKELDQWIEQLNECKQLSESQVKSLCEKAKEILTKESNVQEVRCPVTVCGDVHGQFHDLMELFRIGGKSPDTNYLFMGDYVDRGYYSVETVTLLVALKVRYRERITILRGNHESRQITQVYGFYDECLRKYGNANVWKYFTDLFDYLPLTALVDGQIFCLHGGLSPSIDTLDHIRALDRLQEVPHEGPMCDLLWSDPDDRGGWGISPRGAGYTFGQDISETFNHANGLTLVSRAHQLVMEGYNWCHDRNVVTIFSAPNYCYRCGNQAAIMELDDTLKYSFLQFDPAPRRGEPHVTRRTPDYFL
PP2A, sequence (P30153 2-589 partner limits assumed): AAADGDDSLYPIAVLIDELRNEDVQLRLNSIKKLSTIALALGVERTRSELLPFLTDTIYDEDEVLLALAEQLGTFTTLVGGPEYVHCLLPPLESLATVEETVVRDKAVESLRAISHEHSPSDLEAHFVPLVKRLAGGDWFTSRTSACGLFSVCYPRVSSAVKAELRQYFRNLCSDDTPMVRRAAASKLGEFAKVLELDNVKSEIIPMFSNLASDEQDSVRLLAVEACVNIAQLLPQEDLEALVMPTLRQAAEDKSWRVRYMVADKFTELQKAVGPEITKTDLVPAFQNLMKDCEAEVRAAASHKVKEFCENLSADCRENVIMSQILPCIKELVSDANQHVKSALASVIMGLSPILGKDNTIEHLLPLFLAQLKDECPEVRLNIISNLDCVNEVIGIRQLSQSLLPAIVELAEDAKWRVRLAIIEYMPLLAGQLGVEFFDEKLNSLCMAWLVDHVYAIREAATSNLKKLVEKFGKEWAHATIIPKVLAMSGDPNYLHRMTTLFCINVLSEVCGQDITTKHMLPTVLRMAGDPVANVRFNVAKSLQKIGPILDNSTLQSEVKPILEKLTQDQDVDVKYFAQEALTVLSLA

SMILES: [Cd+2] [Cd^2+, cadmium]
- IC50 (PPM1A [1]): low micromolar range
- IC50 (PPM1G [2]): low micromolar range
- effect on dephosphorylation of phospho-ERK (PPM1G [3]): substantially blocked
- effect on PPM1A reduction of EGF-induced ERK phosphorylation [4]: reversed
- IC50 (PP2A): 130 µM
- PC12 cell apoptosis (PC12 cells): induced
- effect on dephosphorylation of phospho-ERK (PPM1A [5]): substantially blocked
- IC50 (PHLPP2 catalytic domain): 3 mM
- effect on D239K block of sorbitol-induced P38 and JNK-1 phosphorylation [6]: much weaker effects
- effect on PPM1A block of sorbitol-induced P38 and JNK-1 phosphorylation [7]: drastically reversed
- effect on dephosphorylation of phospho-ERK (PPM1A D282A): minimally affected
- Ki (PPM1G [8]): < 1000 nM and ~1000 nM
- PC12 cell apoptosis [9]: did not promote
- Ki (PPM1A [10]): < 1000 nM and ~1000 nM
- effect on PPM1A-induced increase in proportion of cells in G2/M (HEK293 cells): greatly reversed
- effect on dephosphorylation of phospho-ERK (PPM1A D239K): minimally affected
- effect on dephosphorylation of phospho-ERK [11]: no effect

Source: article PMC3730172 (Scientific Reports, 2013)
